# Data: ChEMBL document CHEMBL4177552, “Synthesis and hyperpolarisation of eNOS substrates for quantification of NO production by 1H NMR spectroscopy” (Bioorg Med Chem, 2017)
# Where a SMILES comes first, the peptide text is derived from it.
# Molecular target: T1, Nitric oxide synthase 3 (Bos taurus) (UniProt P29473)
# T1 sequence (whole entry): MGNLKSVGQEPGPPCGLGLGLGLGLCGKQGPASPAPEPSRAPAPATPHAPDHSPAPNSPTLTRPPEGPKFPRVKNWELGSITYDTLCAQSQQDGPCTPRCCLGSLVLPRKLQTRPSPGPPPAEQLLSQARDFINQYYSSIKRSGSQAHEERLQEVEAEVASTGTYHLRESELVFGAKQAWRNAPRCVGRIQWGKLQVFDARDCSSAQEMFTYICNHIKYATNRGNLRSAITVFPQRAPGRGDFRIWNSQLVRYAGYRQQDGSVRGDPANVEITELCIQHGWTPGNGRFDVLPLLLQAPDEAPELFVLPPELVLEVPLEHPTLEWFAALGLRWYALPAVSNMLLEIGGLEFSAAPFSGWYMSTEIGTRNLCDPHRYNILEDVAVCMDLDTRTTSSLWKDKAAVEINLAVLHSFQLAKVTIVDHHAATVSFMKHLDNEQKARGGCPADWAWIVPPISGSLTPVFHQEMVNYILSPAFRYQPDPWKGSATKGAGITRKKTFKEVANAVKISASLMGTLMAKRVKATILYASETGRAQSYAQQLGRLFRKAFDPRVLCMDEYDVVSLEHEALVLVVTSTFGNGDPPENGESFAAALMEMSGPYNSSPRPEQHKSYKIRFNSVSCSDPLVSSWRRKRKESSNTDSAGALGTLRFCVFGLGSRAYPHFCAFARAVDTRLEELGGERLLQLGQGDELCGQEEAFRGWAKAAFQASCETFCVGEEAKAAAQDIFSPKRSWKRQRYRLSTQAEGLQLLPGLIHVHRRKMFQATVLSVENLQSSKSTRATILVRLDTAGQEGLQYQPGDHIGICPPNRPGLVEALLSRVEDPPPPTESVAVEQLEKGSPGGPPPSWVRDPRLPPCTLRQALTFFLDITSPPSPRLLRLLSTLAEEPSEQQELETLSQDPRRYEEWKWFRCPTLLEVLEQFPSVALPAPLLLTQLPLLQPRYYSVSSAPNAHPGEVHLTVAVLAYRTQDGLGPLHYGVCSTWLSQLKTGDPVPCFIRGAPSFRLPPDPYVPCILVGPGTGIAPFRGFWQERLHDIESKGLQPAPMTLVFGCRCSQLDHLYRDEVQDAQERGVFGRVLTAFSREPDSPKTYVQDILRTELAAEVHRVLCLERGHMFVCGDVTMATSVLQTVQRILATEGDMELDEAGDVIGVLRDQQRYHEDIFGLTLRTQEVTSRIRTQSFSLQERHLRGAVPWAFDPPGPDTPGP
# Experiment: Substrate activity at recombinant bovine eNOS assessed as enzyme mediated nitrite production after 40 mins by Griess reagent base LDH assay
# Method in brief: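 Run for 40 min alongside an l-arginine positive control and a negative control. Stopped with ice-cold 20 mM HEPES pH 5.5, 2 mM EDTA, 2 mM EGTA. NO-derived nitrite quantified by Griess colorimetry (nitrate/nitrite LDH method).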
row,Structure (SMILES),Activity
1,N=C(N)NCCC[C@H](N)C(=O)NCc1ccncc1,48 µM
2,N/C(=N\O)NCCCCC(=O)NCc1ccncc1,29 µM
3,N/C(=N\O)NCCC[C@H](N)C(=O)NCc1ccncc1,26 µM
4,CN(Cc1ccncc1)C(=O)[C@@H](N)CCCNC(=N)N,21 µM
5,CC(=O)N[C@@H](CCCN/C(N)=N/O)C(=O)NCc1ccncc1,27 µM
6,N=C(N)NCCC[C@H](N)C(=O)NCc1cccnc1,22 µM
7,CN(Cc1cccnc1)C(=O)[C@@H](N)CCCNC(=N)N,23 µM
8,CC(NC(=O)[C@@H](N)CCCNC(=N)N)c1ccncc1 (stereo partly drawn),20 µM
9,N=C(N)NCCC[C@H](N)C(=O)Nc1ccncc1,22 µM
10,N=C(N)NCCC[C@H](N)C(=O)N[C@@H](Cc1cccnc1)C(=O)O (HELM PEPTIDE1{R.[O=C(O)[C@H](Cc1cccnc1)N[*:1]]}$$$$V2.0),38 µM
11,CC(NC(=O)[C@@H](N)CCCNC(=N)N)c1cccnc1 (stereo partly drawn),26 µM
12,N=C(N)NCCC[C@H](N)C(=O)O,25 µM

# Test system: not listed separately
# Experiment: Drug metabolism is PBS buffer assessed as compound conversion after 3 hrs by 1H NMR spectroscopy
row,Structure (SMILES),degraded at 3 h
1,N=C(N)NCCC[C@H](N)C(=O)Nc1ccncc1,41%
